Results reported in ChEMBL document CHEMBL1148276, “Oral bioavailability of a new class of micro-opioid receptor agonists containing 3,6-bis[Dmt-NH(CH(2))(n)]-2(1H)-pyrazinone with central-mediated analgesia” (J Med Chem, 2004).

How the values were obtained:
Mu-type opioid receptor [1] = target: Mu-type opioid receptor (Rattus norvegicus, UniProt P33535); assay: Compound was tested for binding affinity towards Opioid receptor mu 1 by displacing [3H]DAGO radioligand in rat brain P2 synaptosomes membranes.; type: cell membranes
Chain of Mu-type opioid receptor (Rattus norvegicus, UniProt P33535) (P33535 whole entry): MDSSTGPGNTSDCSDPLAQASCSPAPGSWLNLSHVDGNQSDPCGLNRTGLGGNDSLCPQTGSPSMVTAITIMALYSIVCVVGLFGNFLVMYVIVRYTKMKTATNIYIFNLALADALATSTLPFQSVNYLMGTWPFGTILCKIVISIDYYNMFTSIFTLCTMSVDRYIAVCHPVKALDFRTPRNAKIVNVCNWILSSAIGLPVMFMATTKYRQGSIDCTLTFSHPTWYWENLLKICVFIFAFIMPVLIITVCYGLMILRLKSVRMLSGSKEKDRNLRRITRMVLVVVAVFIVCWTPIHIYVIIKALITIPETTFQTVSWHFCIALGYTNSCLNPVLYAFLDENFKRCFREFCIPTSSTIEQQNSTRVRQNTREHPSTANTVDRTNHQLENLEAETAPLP

[2] = system: Opioid receptors; mu & delta; assay: Selectivity ratio of Ki of delta-opioid receptor to mu-opioid receptor; type: protein assay
Outline: (§1)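 Competition binding at equilibrium (2.5 h, 22 °C) on rat brain P2 synaptosomal membranes, preincubated to strip endogenous opioids, washed with protease inhibitor, stored in 20% glycerol at -80 °C; [3H]DAMGO (μ) or [3H]DPDPE (δ); nonspecific binding with 2 μM unlabeled peptide; GF/C filtration; Ki by Cheng-Prusoff, duplicates, 5-8 doses, 3-5 preparations.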

[3] = target: Delta-type opioid receptor (Rattus norvegicus, UniProt P33533); assay: Compound was tested for binding affinity towards opioid receptor delta 1 by displacing [3H]DPDPE radioligand in rat brain P2 synaptosomes membranes.; type: cell membranes; outline: as §1
Chain of Delta-type opioid receptor (Rattus norvegicus, UniProt P33533) (P33533 whole entry): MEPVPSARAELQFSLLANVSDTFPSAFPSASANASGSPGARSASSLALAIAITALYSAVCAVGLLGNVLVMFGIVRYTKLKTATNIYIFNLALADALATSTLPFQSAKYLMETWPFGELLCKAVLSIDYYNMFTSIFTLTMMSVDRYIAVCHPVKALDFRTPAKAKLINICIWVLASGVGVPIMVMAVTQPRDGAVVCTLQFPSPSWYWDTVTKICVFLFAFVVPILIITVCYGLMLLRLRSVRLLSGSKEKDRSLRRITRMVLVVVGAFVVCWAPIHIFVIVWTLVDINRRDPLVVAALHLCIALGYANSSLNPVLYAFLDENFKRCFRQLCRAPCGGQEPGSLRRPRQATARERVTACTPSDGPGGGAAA

[4] = target: Delta-type opioid receptor (Mus musculus, UniProt P32300); assay: Compound was tested for opioid receptor delta 1 agonism or antagonism in mouse vas deferens; type: functional, tissue-based
Chain of Delta-type opioid receptor (Mus musculus, UniProt P32300) (P32300 whole entry): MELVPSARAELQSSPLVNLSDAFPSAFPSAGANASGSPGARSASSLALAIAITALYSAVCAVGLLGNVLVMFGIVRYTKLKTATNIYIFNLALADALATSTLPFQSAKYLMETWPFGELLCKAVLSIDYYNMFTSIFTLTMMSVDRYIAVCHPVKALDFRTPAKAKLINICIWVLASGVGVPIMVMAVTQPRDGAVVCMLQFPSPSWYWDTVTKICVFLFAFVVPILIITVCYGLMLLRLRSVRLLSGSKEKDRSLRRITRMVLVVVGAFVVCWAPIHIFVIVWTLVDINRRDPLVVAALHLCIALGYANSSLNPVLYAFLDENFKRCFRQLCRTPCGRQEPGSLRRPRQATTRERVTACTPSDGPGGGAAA

Mu-type opioid receptor [5] = target: Mu-type opioid receptor (Cavia porcellus, UniProt P97266); assay: Compound was tested for Opioid receptor mu 1 agonism in isolated tissues from guinea pig ileum; type: functional, tissue-based
Chain of Mu-type opioid receptor (Cavia porcellus, UniProt P97266) (P97266 whole entry): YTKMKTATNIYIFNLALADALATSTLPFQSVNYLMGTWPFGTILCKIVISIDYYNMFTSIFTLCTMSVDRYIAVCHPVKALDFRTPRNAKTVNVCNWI

Mus musculus [6] = species: Mus musculus; assay: Potency relative to morphine in hot plate test in mice, perorally; Vale ranges from 0.16-0.24; type: functional
Mus musculus [7] = assay: Potency relative to morphine in tail flick test in mice, subcutaneously; type: functional
Outline: (§2)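 Male Swiss-Webster mice (20-25 g); radiant-heat tail-flick, baseline 2-3 s, cutoff 8 s; dosing icv or sc in saline pH 7, po in water; readings from 10, 15 or 30 min respectively until return to baseline; AUC of latency vs time, 5-7 mice per point; relative potency from doses giving analgesia equivalent to morphine.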

Mus musculus [8] = assay: Potency relative to morphine in hot plate test in mice, subcutaneously; type: functional
Mus musculus [9] = species: Mus musculus; assay: Potency relative to morphine in tail flick test in mice, perorally; type: functional; outline: as §2
Mus musculus [10] = assay: Potency relative to morphine in hot plate test in mice, intracerebroventricularly; Vale ranges from 18-21; type: functional
Mus musculus [11] = assay: Potency relative to morphine in tail flick test in mice, intracerebroventricularly; Vale ranges from 50-63; type: functional; outline: as §2

SMILES: Cc1nc(CCCCNC(=O)C(N)Cc2ccc(O)cc2)c(O)nc1CCCCNC(=O)C(N)Cc1ccc(O)cc1 (stereo not given)
- Ki (Mu-type opioid receptor [1]): 70.2 nM
- Ratio [2]: 31
- Ki [3]: 2190 nM

SMILES: Cc1nc(CCCNC(=O)C(N)Cc2ccc(O)cc2)c(O)nc1CCCNC(=O)C(N)Cc1ccc(O)cc1 (stereo not given)
- Ki (Mu-type opioid receptor [1]): 25.7 nM
- Ratio [2]: 17
- Ki [3]: 435 nM

SMILES: Cc1cc(O)cc(C)c1CC(N)C(=O)NCCc1nc(O)c(CCNC(=O)C(N)Cc2c(C)cc(O)cc2C)nc1C (stereo not given)
- IC50 [4]: > 10000 nM
- Ki [3]: 7.26 nM
- IC50 (Mu-type opioid receptor [5]): 12.9 nM

SMILES: Cc1nc(CCNC(=O)C(N)Cc2ccc(O)cc2)c(=O)[nH]c1CCNC(=O)C(N)Cc1ccc(O)cc1 (stereo not given)
- Ki (Mu-type opioid receptor [1]): 309 nM
- Ratio [2]: 9.4
- Ki [3]: 2900 nM

SMILES: Cc1cc(O)cc(C)c1CC(N)C(=O)NCc1nc(O)c(CNC(=O)C(N)Cc2c(C)cc(O)cc2C)nc1C (stereo not given)
- IC50 [4]: > 10000 nM
- Ki (Mu-type opioid receptor [1]): 1.16 nM
- Ratio [2]: 13.5
- Ki [3]: 15.7 nM
- IC50 (Mu-type opioid receptor [5]): 1690 nM

SMILES: Cc1cc(O)cc(C)c1CC(N)C(=O)NCCCc1nc(O)c(CCCNC(=O)C(N)Cc2c(C)cc(O)cc2C)nc1C.Cl.Cl (stereo not given)
- IC50 [4]: > 1000 nM
- Activity (Mus musculus [6]): 0.24
- Activity (Mus musculus [7]): 0.63
- Ki (Mu-type opioid receptor [1]): 0.042 nM
- Ratio [2]: 307
- Activity (Mus musculus [8]): 0.55
- Ki [3]: 13.2 nM
- Activity (Mus musculus [9]): 0.42
- Activity (Mus musculus [10]): 21
- Activity (Mus musculus [11]): 63
- IC50 (Mu-type opioid receptor [5]): 1.33 nM

SMILES: Cc1cc(O)cc(C)c1CC(N)C(=O)NCCCCc1nc(O)c(CCCCNC(=O)C(N)Cc2c(C)cc(O)cc2C)nc1C (stereo not given)
- IC50 [4]: 41.5 nM
- Ki (Mu-type opioid receptor [1]): 0.114 nM
- Ratio [2]: 204
- Ki [3]: 23.2 nM
- IC50 (Mu-type opioid receptor [5]): 1.9 nM

SMILES: Cc1nc(CNC(=O)C(N)Cc2ccc(O)cc2)c(=O)[nH]c1CNC(=O)C(N)Cc1ccc(O)cc1 (stereo not given)
- Ratio [2]: 4
- Ki [3]: 1830 nM
